Data set [1] has as its system Escherichia coli. Description: Drug resistance, ratio of MIC for Escherichia coli ATCC 25922 after 25 passages to MIC for Escherichia coli ATCC 25922 after initial exposure. Format: functional. In short, it runs like this: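 Serial passage resistance selection: after each broth MIC determination, bacteria from the 1/2 MIC well were withdrawn and diluted to 1 × 10^6 CFU/mL for the next MIC measurement. Repeated for 25 passages; MIC after passage 25 compared with the initial MIC.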

For data set [2], the system named is Bacillus subtilis. Description: Antibacterial activity against Bacillus subtilis ATCC 6633 assessed as reduction bacterial growth after 16 hrs by TECAN SPARK microplate reader analysis. The class given is functional. In short, it runs like this: (§1)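 Single colony grown overnight in 4 mL TSB at 37 °C, diluted 100-fold and grown to mid-log phase. Compounds 2-fold serially diluted in TSB and mixed 1:1 with bacteria in TSB (1 × 10^6 CFU/mL). Incubated 16 h at 37 °C, then A600 read. MIC taken as the lowest concentration giving complete growth inhibition.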

The test system of data set [3] is Escherichia coli. Description: Antibacterial activity against Escherichia coli ATCC 25922 assessed as reduction bacterial growth after 16 hrs by TECAN SPARK microplate reader analysis. Format: functional. A digest of the protocol: as §1
Data set [4] relates to Staphylococcus aureus. Description: Antibacterial activity against methicillin-resistant Staphylococcus aureus ATCC 43300 assessed as reduction bacterial growth after 16 hrs by TECAN SPARK microplate reader analysis. Format: functional. A digest of the protocol: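 Broth microdilution in TSB: single colony grown overnight at 37 °C, diluted 100-fold and grown to mid-log phase. 2-fold serial compound dilutions mixed 1:1 with bacteria at 1 × 10^6 CFU/mL, incubated 16 h at 37 °C, absorbance read at 600 nm. MIC taken as lowest concentration giving complete growth inhibition.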

For data set [5], the system named is Enterococcus faecalis. Kind of data set: Antibacterial activity against Enterococcus faecalis ATCC 29212 assessed as reduction bacterial growth after 16 hrs by TECAN SPARK microplate reader analysis. The class given is functional. In short, it runs like this:
as §1

In data set [6] the test system is Pseudomonas aeruginosa. Description: Antibacterial activity against Pseudomonas aeruginosa CMCC 10104 assessed as reduction bacterial growth after 16 hrs by TECAN SPARK microplate reader analysis. Format: functional. In short, it runs like this: as §1
The test system of data set [7] is Acinetobacter baumannii. Kind of data set: Antibacterial activity against Acinetobacter baumannii ATCC 19606 assessed as reduction bacterial growth after 16 hrs by TECAN SPARK microplate reader analysis. The class given is functional. In short, it runs like this:
as §1

Data set [8] concerns Staphylococcus aureus. Kind of data set: Antibacterial activity against Staphylococcus aureus ATCC 29213 assessed as reduction bacterial growth after 16 hrs by TECAN SPARK microplate reader analysis. The class given is functional. A digest of the protocol:
as §1

Data set [9] is described as follows: Hemolytic activity in mouse red blood cells assessed as hemolysis incubated for 1 hr by TECAN SPARK microplate reader analysis. The class given is toxicity, cell-based, Erythrocyte. The note with it: red blood cells (erythrocytes). A digest of the protocol:
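Mouse RBCs washed three times in 1× PBS by centrifugation (3500 rpm, 10 min) and made up as a 5% v/v suspension. Incubated with 2-fold serially diluted compound in PBS for 1 h at 37 °C, then centrifuged. Supernatant diluted in PBS and A540 read. % hemolysis calculated relative to 1% Triton X-100 (100%) and PBS (0%).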

The test system of data set [10] is Klebsiella pneumoniae. Description: Antibacterial activity against Klebsiella pneumoniae ATCC 10031 assessed as reduction bacterial growth after 16 hrs by TECAN SPARK microplate reader analysis. Format: functional. In short, it runs like this: as §1

≈ marks a conversion by molar mass, not a printed value.

Consider GENTAMICIN, for which the Ratio in data set [1] came out at 32.

`CCCCCCN1C(=O)[C@H](CCCCNC(=N)N)N(Cc2cccc(-c3cccc(CN4C(=O)N(CCCCCC)C(=O)[C@@H]4CCCCNC(=N)N)c3)c2)C1=O`: the minimal inhibitory concentration (MIC) came out at 3.91 µg/mL (≈ 5.06 µM) in data set [2]; 7.81 µg/mL (≈ 10.1 µM) in data set [3]; 7.81 µg/mL (≈ 10.1 µM) in data set [4]; 7.81 µg/mL (≈ 10.1 µM) in data set [5]; 15.6 µg/mL (≈ 20.2 µM) in data set [6]; 15.6 µg/mL (≈ 20.2 µM) in [7]. Besides, the results for the MIC in [8] and in data set [10] were 1.95 µg/mL (≈ 2.52 µM) and 3.91 µg/mL (≈ 5.06 µM), respectively. In [9], the concentration for 50% haemolysis (HC50) at 1 h worked out at 73.7 µg/mL.

For the compound `NCCCC[C@H]1C(=O)N(C23C[C@H]4C[C@@H](C2)C[C@@H](C3)C4)C(=O)N1Cc1ccc(-c2ccc(CN3C(=O)N(C45C[C@H]6C[C@@H](C4)C[C@@H](C5)C6)C(=O)[C@@H]3CCCCN)cc2)cc1`, the MIC in data set [2] is 7.81 µg/mL (≈ 9.9 µM); in [3], 62.5 µg/mL (≈ 79.2 µM); in data set [4], 125 µg/mL (≈ 158 µM); in [5] it was 7.81 µg/mL (≈ 9.9 µM); in data set [6] it was 250 µg/mL (≈ 317 µM); in data set [7], 15.6 µg/mL (≈ 19.8 µM). The MIC in [8] was 1.95 µg/mL (≈ 2.47 µM); in data set [10] it was 7.81 µg/mL (≈ 9.9 µM). The HC50 at 1 h in data set [9] is 33.6 µg/mL.

On to `CCCCCCN1C(=O)[C@H](CCCCN)N(Cc2ccc(Oc3ccc(CN4C(=O)N(CCCCCC)C(=O)[C@@H]4CCCCN)cc3)cc2)C1=O`, for which the MIC in [2] came to 3.91 µg/mL (≈ 5.55 µM); in [3], 3.91 µg/mL (≈ 5.55 µM); in [4] it was 7.81 µg/mL (≈ 11.1 µM); in data set [5] it was 7.81 µg/mL (≈ 11.1 µM); in [6] it was 31.2 µg/mL (≈ 44.3 µM); in data set [7] it was 3.91 µg/mL (≈ 5.55 µM). Moreover, the minimum inhibitory concentration (MIC) in data set [8] and in data set [10] was 3.91 µg/mL (≈ 5.55 µM) in each case. The HC50 at 1 h in [9] was determined as 69 µg/mL.

With `CCCCCCN1C(=O)[C@H](CCCCN)N(Cc2ccc(C#Cc3ccc(CN4C(=O)N(CCCCCC)C(=O)[C@@H]4CCCCN)cc3)cc2)C1=O`, the MIC in [2] was 3.91 µg/mL (≈ 5.48 µM); in data set [3], 7.81 µg/mL (≈ 11 µM); in data set [4], 62.5 µg/mL (≈ 87.7 µM); in data set [5], 7.81 µg/mL (≈ 11 µM); in [6], 15.6 µg/mL (≈ 21.9 µM); in data set [7], 7.81 µg/mL (≈ 11 µM). The MIC in data set [8] came out at 1.95 µg/mL (≈ 2.73 µM); in data set [10], 7.81 µg/mL (≈ 11 µM). For the same compound, the 50% haemolytic concentration (HC50) at 1 h in data set [9] amounted to 18 µg/mL.

What is called MIC is the lowest concentration found to suppress growth. By HC50 is commonly meant the concentration giving 50% haemolysis.

For the origin of these results see ChEMBL document CHEMBL5576109, “Hydantoin derivative dimers as broad-spectrum antimicrobial agents against ESKAPE pathogens with enhanced killing rate and stability” (RSC Med Chem, 2024).
